# Values joined by “and” are separate entries in the source; they are usually repeats but may differ in a detail not shown here. Identical values can stand only once.
# System: Fibroblast
# Experiment: Multiplex assay against human fibroblast
# Type: toxicity, cell-based
# Conditions: number of replicates 2
# How it was run: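 Live cells were stained at seeding with Hoechst33342, BioTracker Green Microtubule Cytoskeleton Dye, MitoTracker Red and Annexin V Alexa Fluor 680. Following compound addition, they were imaged on a CQ1 microscope at 37°C and 5% CO2 and gated by CellPathfinder machine learning into Hoechst high-intensity objects or normal cells, with normal cells split into healthy, pyknosed or fragmented nuclei and pyknosed cells into mitotic or apoptotic. Tubulin, mitochondrial-mass and membrane-permeability phenotypes are per cents of healthy-nucleus cells.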
# [1] = 12 h, 1 µM, compound concentration 1 uM
# [2] = 12 h, 10 µM, compound concentration 10 uM
# [3] = 24 h, 1 µM, compound concentration 1 uM
# [4] = 24 h, 10 µM, compound concentration 10 uM
# [5] = 48 h, 1 µM, compound concentration 1 uM
# [6] = 48 h, 10 µM, compound concentration 10 uM
compound,measurement,setting,value
COc1nc2ccc([C@@](O)(c3ccc(Cl)cc3)c3cncn3C)cc2c(Cl)c1Cc1ccc(-n2cccn2)cc1 [JNJ-53721590],Population Apoptotic (%),[1],30%
same,Population Fragmented Nuclei (%),[1],6% and 11%
same,Population Healthy Nuclei (%),[1],68% and 55%
same,Population Hoechst High Intensity Objects (%),[1],0%
same,Population Membrane Permeable-Phenotype (%),[1],9% and 11%
same,Population Mitochondria Different-Phenotype (%),[1],2% and 1%
same,Population Mitotic Cells (%),[1],69%
same,Population Normal (%),[1],100%
same,Population Pyknosed Nuclei (%),[1],24% and 32%
same,Population Tubulin-Different-Phenotype (%),[1],38% and 37%
same,Total Cell Count,[1],210 and 189
same,Population Apoptotic (%),[2],37% and 45%
same,Population Fragmented Nuclei (%),[2],14% and 7%
same,Population Healthy Nuclei (%),[2],63% and 67%
same,Population Hoechst High Intensity Objects (%),[2],0%
same,Population Membrane Permeable-Phenotype (%),[2],20%
same,Population Mitochondria Different-Phenotype (%),[2],5% and 3%
same,Population Mitotic Cells (%),[2],62% and 55%
same,Population Normal (%),[2],99% and 100%
same,Population Pyknosed Nuclei (%),[2],21% and 24%
same,Population Tubulin-Different-Phenotype (%),[2],73%
same,Total Cell Count,[2],206 and 241
same,Population Apoptotic (%),[3],62% and 56%
same,Population Fragmented Nuclei (%),[3],6% and 14%
same,Population Healthy Nuclei (%),[3],68% and 62%
same,Population Hoechst High Intensity Objects (%),[3],0%
same,Population Membrane Permeable-Phenotype (%),[3],3% and 10%
same,Population Mitochondria Different-Phenotype (%),[3],2% and 9%
same,Population Mitotic Cells (%),[3],37% and 43%
same,Population Normal (%),[3],100%
same,Population Pyknosed Nuclei (%),[3],25% and 23%
same,Population Tubulin-Different-Phenotype (%),[3],31% and 37%
same,Total Cell Count,[3],199 and 197
same,Population Apoptotic (%),[4],51% and 70%
same,Population Fragmented Nuclei (%),[4],20% and 12%
same,Population Healthy Nuclei (%),[4],62% and 60%
same,Population Hoechst High Intensity Objects (%),[4],0%
same,Population Membrane Permeable-Phenotype (%),[4],9% and 6%
same,Population Mitochondria Different-Phenotype (%),[4],18% and 20%
same,Population Mitotic Cells (%),[4],48% and 29%
same,Population Normal (%),[4],100% and 99%
same,Population Pyknosed Nuclei (%),[4],16% and 27%
same,Population Tubulin-Different-Phenotype (%),[4],75% and 69%
same,Total Cell Count,[4],218 and 241
same,Population Apoptotic (%),[5],85% and 72%
same,Population Fragmented Nuclei (%),[5],10% and 13%
same,Population Healthy Nuclei (%),[5],72% and 67%
same,Population Hoechst High Intensity Objects (%),[5],0%
same,Population Membrane Permeable-Phenotype (%),[5],3% and 2%
same,Population Mitochondria Different-Phenotype (%),[5],0% and 1%
same,Population Mitotic Cells (%),[5],14% and 27%
same,Population Normal (%),[5],100%
same,Population Pyknosed Nuclei (%),[5],17% and 19%
same,Population Tubulin-Different-Phenotype (%),[5],20% and 15%
same,Total Cell Count,[5],205
same,Population Apoptotic (%),[6],87%
same,Population Fragmented Nuclei (%),[6],26% and 18%
same,Population Healthy Nuclei (%),[6],64%
same,Population Hoechst High Intensity Objects (%),[6],0%
same,Population Membrane Permeable-Phenotype (%),[6],1% and 2%
same,Population Mitochondria Different-Phenotype (%),[6],7% and 8%
same,Population Mitotic Cells (%),[6],12%
same,Population Normal (%),[6],99% and 100%
same,Population Pyknosed Nuclei (%),[6],9% and 16%
same,Population Tubulin-Different-Phenotype (%),[6],63% and 53%
same,Total Cell Count,[6],247 and 282
